The RNAGym collection of RNA variant scans (doi:10.1002/anie.201605470)

B1: Osa-1-4 twister ribozyme (parent)
chain: CCGCCUAACACUGCCAAUGCCGGUCCCAAGCCCGGAUAAAAGUGGAGGGGGCGG

Variants of: B1
Assay: self-cleavage, relative activity (ratio to wild type); higher = more cleavage; co-transcriptional
Procedure, shortened: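 The 48 positions downstream of the cleavage site in a DNA template for a 54-nucleotide Oryza sativa twister ribozyme carried 97 % wild-type base and 1 % of each other base. After in vitro transcription (2 h, 37 °C) with co-transcriptional self-cleavage, the RNA was reverse-transcribed with a template-switching oligonucleotide, PCR-amplified and deep-sequenced. Relative activity is the fraction cleaved, judged by reads with or without upstream sequence and normalised to wild type.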

Variant	self-cleavage
A10G A39U	0.69
A10G A39C	0.61
A10G A39G	0.82
A10C G54C	0.14
A10C G54A	0.17
A10C G54U	0.3
A10U G44C	0.09
A10U G44A	0.03
A10U G44U	0.08
A10G C26A	0.04
A10G C26G	0.18
A10G C26U	0.5
A10G G49C	0.07
A10G G49U	0.09
A10G G49A	0.07
A10G A46G	0.08
A10G A46C	0.06
A10G A46U	0.11
A10G G54A	0.9
A10G G54C	0.85
A10G G54U	0.89
A10U C26A	0.01
A10U C26G	0.05
A10U C26U	0.04

Variant	self-cleavage
A10U G48C	0.01
A10U G48A	0.02
A10U G48U	0.01
A10U G23C	0.02
A10U G23A	0.03
A10U G23U	0.01
A10C G44U	0.22
A10C G44C	0.16
A10C G44A	0.06
A10U A46U	0.03
A10U A46C	0.02
A10U A46G	0
A10G A16G	0.89
A10G A16C	0.27
A10G A16U	0.61
A10U C33G	0.01
A10U C33U	0.04
A10U C33A	0.02
A10G G13U	0.04
A10G G13A	0.08
A10G G13C	0.03
A10G G45A	0.17
A10G G45U	0.1
A10G G45C	0.06

Variant	self-cleavage
A10U C25A	0.03
A10U C25G	0.02
A10U C25U	0.05
A10G G42U	0.06
A10G G42C	0.12
A10G G42A	0.22
A10C G42A	0.03
A10C G42U	0.01
A10C G42C	0.02
A10U C20G	0.03
A10U C20A	0.05
A10U C20U	0.05
A10G U24A	0.09
A10G U24C	0.1
A10G U24G	0.04
A10U A16U	0.06
A10U A16G	0.06
A10U A16C	0.03
A10G A8G	0.49
A10G A8C	0.13
A10G A8U	0.12
A10U C14U	0.04
A10U C14A	0.02
A10U C14G	0.03

Variant	self-cleavage
A10G C31A	0.05
A10G C31U	0.36
A10G C31G	0.1
A10U G19A	0.05
A10U G19C	0.01
A10U G19U	0.02
A10C G51A	0.06
A10C G51U	0.04
A10C G51C	0.02
A10U C9U	0.05
A10U C9G	0.07
A10U C9A	0.04
A10G U18A	0.85
A10G U18C	0.68
A10G U18G	0.66
A10G C14G	0.16
A10G C14A	0.11
A10G C14U	0.28
A10G C52U	0.95
A10G C52A	0.92
A10G C52G	0.75
A10C G45A	0.02
A10C G45U	0.02
A10C G45C	0.02

Variant	self-cleavage
A10G C21G	0.08
A10G C21A	0.33
A10G C21U	0.89
A10G C15A	0.17
A10G C15U	0.14
A10G C15G	0.2
A10G U43A	0.79
A10G U43C	0.96
A10G U43G	0.3
A10G G47U	0.12
A10G G47C	0.07
A10G G47A	0.13
A10G C32G	0.15
A10G C32A	0.07
A10G C32U	0.1
A10C G19A	0.04
A10C G19U	0.03
A10C G19C	0.02
A10U A17U	0.08
A10U A17C	0.04
A10U A17G	0.07
A10G A29G	0.09
A10G A29U	0.07
A10G A29C	0.05

Variant	self-cleavage
A10G A28C	0.63
A10G A28G	0.15
A10G A28U	0.43
A10U A7G	0.08
A10U A7C	0.02
A10U A7U	0.03
A10C U18C	0.07
A10C U18G	0.24
A10C U18A	0.08
A10U C52U	0.05
A10U C52G	0.07
A10U C52A	0.04
A10U C27U	0.05
A10U C27G	0.04
A10U C27A	0.02
A10U A8U	0.04
A10U A8G	0.05
A10U A8C	0.03
A10C G22A	0.05
A10C G22U	0.03
A10C G22C	0.02
A10U G22C	0.02
A10U G22A	0.05
A10U G22U	0.03

Variant	self-cleavage
A10C C32U	0.02
A10C C32G	0.02
A10C C32A	0.02
A10U	0.05
A10G	0.91
A10C U37C	0.09
A10C U37G	0.11
A10C U37A	0.11
A10C G23A	0.03
A10C G23C	0.01
A10C G23U	0.02
A10U A41C	0.04
A10U A41G	0.04
A10U A41U	0.07
A10G A41C	0.39
A10G A41G	0.2
A10G A41U	0.76
A10U G45A	0.03
A10U G45C	0.02
A10U G45U	0.02
A10G C9U	0.77
A10G C9A	0.57
A10G C9G	0.41
A10G G50U	0.98

Variant	self-cleavage
A10G G50C	0.82
A10G G50A	0.49
A10G G22A	0.38
A10G G22C	0.05
A10G G22U	0.16
A10U G47U	0.02
A10U G47A	0.02
A10U G47C	0.02
A10G A17C	0.44
A10G A17G	0.64
A10G A17U	0.85
A10G G34A	0.24
A10G G34U	0.14
A10G G34C	0.12
A10C G34C	0.03
A10C G34A	0.04
A10C G34U	0.05
A10U G13U	0
A10U G13A	0.01
A10U G13C	0.01
A10C G49A	0.02
A10C G49U	0.02
A10C G49C	0.02
A10G A7C	0.06

Variant	self-cleavage
A10G A7G	0.39
A10G A7U	0.09
A10G C11A	0.38
A10G C11U	0.8
A10G C11G	0.12
A10G A36U	0.94
A10G A36C	0.26
A10G A36G	0.86
A10U C15G	0.03
A10U C15U	0.04
A10U C15A	0.03
A10U G35C	0.03
A10U G35U	0.04
A10U G35A	0.06
A10C C33U	0.04
A10C C33A	0.03
A10C C33G	0.02
A10G C25G	0.08
A10G C25U	0.4
A10G C25A	0.07
A10G C20G	0.09
A10G C20U	0.81
A10G C20A	0.78
A10U C11A	0.04

Variant	self-cleavage
A10U C11U	0.05
A10U C11G	0.03
A10G G30U	0.05
A10G G30A	0.05
A10G G30C	0.07
A10C C31U	0.03
A10C C31G	0.03
A10U G34C	0.03
A10U G34A	0.05
A10U G34U	0.03
A10U G49C	0.01
A10U G49A	0.04
A10U G49U	0.02
A10C G47U	0.03
A10C G47C	0.02
A10C G47A	0.02
A10G C27G	0.07
A10G C27U	0.1
A10G C27A	0.12
A10C G48C	0.02
A10C G48U	0.02
A10C G48A	0.02
A10U A39G	0.08
A10U A39U	0.12

Variant	self-cleavage
A10U A39C	0.04
A10U G42A	0.04
A10U G42C	0.04
A10U G42U	0.02
A10G G53C	0.07
A10G G53U	0.22
A10G G53A	0.41
A10G G35A	0.41
A10G G35C	0.13
A10G G35U	0.4
A10U A38C	0.06
A10U A38U	0.05
A10U A38G	0.07
A10G G51C	0.08
A10G G51U	0.18
A10G G51A	0.28
A10G U12A	0.21
A10G U12C	0.12
A10G U12G	0.2
A10U A28U	0.05
A10U A28G	0.04
A10U A28C	0.03
A10C U24C	0.04
A10C U24G	0.02

Variant	self-cleavage
A10C U24A	0.02
A10G G23U	0.05
A10G G23C	0.05
A10G G23A	0.1
A10C G30C	0.01
A10C G30U	0.01
A10C G30A	0.01
A10G G19U	0.13
A10G G19C	0.09
A10G G19A	0.28
A10C U12C	0.06
A10C U12A	0.03
A10C U12G	0.04
A10C G50A	0.11
A10C G50U	0.04
A10C G50C	0.04
A10C C52G	0.11
A10C C52U	0.11
A10C C52A	0.06
A10C G53A	0.11
A10C G53C	0.02
A10C G53U	0.06
A10G G48C	0.06
A10G G48U	0.06

Variant	self-cleavage
A10G G48A	0.07
A10G A38U	0.8
A10G A38C	0.91
A10G A38G	0.88
A10U A29C	0.01
A10U A29G	0.03
A10U A29U	0.03
A10U C31U	0.05
A10U C31G	0.03
A10U C31A	0
A10G A40C	0.08
A10G A40G	0.34
A10G A40U	0.27
A10G U37G	0.87
A10G U37A	0.67
A10G U37C	0.95
A10G C33A	0.1
A10G C33G	0.07
A10G C33U	0.33
A10U G30U	0.01
A10U G30A	0.01
A10U G30C	0.01
A10U C21G	0.02
A10U C21A	0.03

Variant	self-cleavage
A10U C21U	0.07
A10G G44U	0.87
A10G G44C	0.81
A10G G44A	0.72
A10U A36U	0.04
A10U A36G	0.05
A10U A36C	0.03
A10C G35U	0.04
A10C G35A	0.07
A10C G35C	0.03
A10C U43C	0.05
A10C U43G	0.64
A10C U43A	0.39
A10U A40G	0.05
A10U A40U	0.05
A10U A40C	0.01
A10U C32U	0.02
A10U C32G	0.04
A10U C32A	0.01
A10C G13U	0.03
A10C G13A	0.02
A10C G13C	0.02
